This note sets out measurements from ChEMBL document CHEMBL3826890, “Synthesis and properties of peptide nucleic acid labeled at the N-terminus with HiLyte Fluor 488 fluorescent dye” (Bioorg Med Chem, 2016).

A short description of data set [1]: Binding affinity to dsRNA (unknown origin) after 350 to 600 secs by isothermal titration calorimetry assay.
A short description of data set [2]: Drug uptake in cytoplasm of human MDA-MB-231 cells at 1 uM after 24 hrs using HF488-labeled compound by lysotracker deep red/DAPI based fluorescence assay. Format: ADME, cell-based. The note with it: mda-mb-231, 24 h. Put shortly: (§1)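 Cells treated with 1 µM HF488-labeled PNA in Opti-MEM at 37 °C, 10% CO2, for 24 h. Acidic organelles then stained with LysoTracker Deep Red and nuclei with DAPI. Intracellular localization assessed by fluorescence microscopy.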

A short description of data set [3]: Drug uptake in cytoplasm of human Caco2 cells at 1 uM after 24 hrs using HF488-labeled compound by lysotracker deep red/DAPI based fluorescence assay. It counts as ADME, cell-based. Particulars: caco-2, 24 h; call rule not given here. Put shortly: as §1
A short description of data set [4]: Drug uptake in cytoplasm of HEK293 cells at 1 uM after 24 hrs using HF488-labeled compound by lysotracker deep red/DAPI based fluorescence assay. Particulars: human, hek293, 24 h. Format: ADME, cell-based. Put shortly:
as §1

Data set [5] in a line: Drug uptake in cytoplasm of human U87MG cells at 1 uM after 24 hrs using HF488-labeled compound by lysotracker deep red/DAPI based fluorescence assay. Format: ADME, cell-based. Particulars: u-87mg atcc. The procedure, abridged: as §1
The subject of data set [6] is HEK293. Kind of data set: Fluorescence intensity in buffer at 1 uM at pH 5 to 8 at 25 degC after 12 hrs using 5'-HF488-labeled compound by fluorescence spectroscopy. The note with it: pH 5, 12 h.
Data set [7] has as its system HEK293. Description: Fluorescence intensity in buffer at 1 uM at pH 5 to 8 at 25 degC after 12 hrs using 6'-HF488-labeled compound by fluorescence spectroscopy. Particulars: pH 5, 12 h.
Data set [8] concerns HEK293. Description: Fluorescence intensity in buffer at 1 uM at pH <7 at 25 degC after 12 hrs using FAM-labeled compound by fluorescence spectroscopy.
For data set [9], the system named is HEK293. Kind of data set: Drug degradation in HEK293 cells assessed as photobleaching rate at 1 uM after 4 scans using FAM-labeled compound by DAPI staining-based laser scanning microscopic method. Format: ADME, cell-based. Particulars: human, hek293, 1 µM. Put shortly: (§2)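 Live HEK293 cells incubated 12 h at 37 °C with 1 µM labeled PNA in Opti-MEM, then nuclei stained with DAPI. Laser scanning confocal images (63× objective) taken at 32-s intervals over 30 min, scan average 8. Photostability given as MFI of each scan divided by MFI of the first scan, as a percentage. Mean of three experiments.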

Data set [10] relates to HEK293. Kind of data set: Drug uptake in HEK293 cells at 1 uM after 12 hrs using FAM-labeled compound by flow cytometric method. Format: ADME, cell-based. Particulars: human, hek293, 12 h. Put shortly:
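HEK293 cells incubated 12 h at 37 °C with 1 µM labeled PNA in Opti-MEM. Cells harvested, resuspended in DPBS and analysed by flow cytometry.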

Data set [11] has as its system HEK293. Description: Drug degradation in HEK293 cells assessed as photobleaching rate at 1 uM after 12 scans using FAM-labeled compound by DAPI staining-based laser scanning microscopic method. Particulars: human, hek293, 1 µM. Format: ADME, cell-based. The procedure, abridged: as §2

Molecule `Cc1cn(CC(=O)N(CCNC(=O)CN(CCNC(=O)CN(CCNC(=O)CN(CCNC(=O)[C@@H](N)CCCCN)C(=O)Cc2ccc(N)nc2)C(=O)Cn2cc(C)c(=O)[nH]c2=O)C(=O)Cc2ccc(N)nc2)CC(=O)NCCN(CC(=O)NCCN(CC(=O)NCCN(CC(=O)NCCN(CC(=O)NCCN(CC(=O)N[C@H](CCCCN)C(=O)N[C@@H](CCCCN)C(=O)N[C@H](CCCCN)C(N)=O)C(=O)Cc2ccc(N)nc2)C(=O)Cc2ccc(N)nc2)C(=O)Cn2cc(C)c(=O)[nH]c2=O)C(=O)Cn2cc(C)c(=O)[nH]c2=O)C(=O)Cc2ccc(N)nc2)c(=O)[nH]c1=O` yielded a Kd in data set [1] of 7.35 nM.

For the molecule `Cc1cn(CC(=O)N(CCNC(=O)CN(CCNC(=O)CN(CCNC(=O)CN(CCNC(=O)[C@@H](N)CCCCN)C(=O)Cc2ccc(N)nc2)C(=O)Cn2cc(C)c(=O)[nH]c2=O)C(=O)Cc2ccc(N)nc2)CC(=O)NCCN(CC(=O)NCCN(CC(=O)NCCN(CC(=O)NCCN(CC(=O)NCCN(CC(=O)N[C@@H](CCCCN)C(=O)N[C@@H](CCCCN)C(=O)N[C@@H](CCCCN)C(N)=O)C(=O)Cc2ccc(N)nc2)C(=O)Cc2ccc(N)nc2)C(=O)Cn2cc(C)c(=O)[nH]c2=O)C(=O)Cn2cc(C)c(=O)[nH]c2=O)C(=O)Cc2ccc(N)nc2)c(=O)[nH]c1=O`, the Drug uptake result in data set [2], in data set [3], in data set [4] and in data set [5] was “Active” throughout.

For the molecule `Cc1cn(CC(=O)N(CCNC(=O)CN(CCNC(=O)CN(CCNC(=O)CN(CCNC(=O)[C@H](CCCCN)NC(=O)COCCOCCNC(=O)COCCOCCN)C(=O)Cn2ccc(N)nc2=O)C(=O)Cn2cc(C)c(=O)[nH]c2=O)C(=O)Cn2ccc(N)nc2=O)CC(=O)NCCN(CC(=O)NCCN(CC(=O)NCCN(CC(=O)NCCN(CC(=O)NCCN(CC(=O)N[C@@H](CCCCN)C(=O)N[C@@H](CCCCN)C(=O)N[C@@H](CCCCN)C(N)=O)C(=O)Cn2ccc(N)nc2=O)C(=O)Cn2ccc(N)nc2=O)C(=O)Cn2cc(C)c(=O)[nH]c2=O)C(=O)Cn2cc(C)c(=O)[nH]c2=O)C(=O)Cn2ccc(N)nc2=O)c(=O)[nH]c1=O`, the values for the Fluorescence intensity entry in data set [6], in [7] and in data set [8] were “Active”, “Active” and “Not Active”, respectively.

For the molecule `Cc1cn(CC(=O)N(CCNC(=O)CN(CCNC(=O)CN(CCNC(=O)CN(CCNC(=O)[C@H](CCCCN)NC(=O)COCCOCCNC(=O)COCCOCCNC(=O)[C@@H](N)CCCCN)C(=O)Cc2ccc(N)nc2)C(=O)Cn2cc(C)c(=O)[nH]c2=O)C(=O)Cc2ccc(N)nc2)CC(=O)NCCN(CC(=O)NCCN(CC(=O)NCCN(CC(=O)NCCN(CC(=O)NCCN(CC(=O)N[C@@H](CCCCN)C(=O)N[C@@H](CCCCN)C(=O)N[C@@H](CCCCN)C(N)=O)C(=O)Cc2ccc(N)nc2)C(=O)Cc2ccc(N)nc2)C(=O)Cn2cc(C)c(=O)[nH]c2=O)C(=O)Cn2cc(C)c(=O)[nH]c2=O)C(=O)Cc2ccc(N)nc2)c(=O)[nH]c1=O`, the Drug degradation in [9] turned out to be 20%; in [11], 50%. Further, the Drug uptake entry in data set [10] is “Active”.
